# Variants at the floor of the assay were thinned out.
# B1: tRNA (parent)
# chain: GUUCCGUUGGCGUAAUGGUAACGCGUCUCCCUCCUAAGGAGAAGACUGCGGGUUCGAGUCCCGUACGGAACG
# Variants of: B1
# Assay: yeast fitness relative to wild type (ratio to wild type); higher = fitter; tRNA-Arg(CCU), competitive growth, 37 C, YPD
# Procedure, shortened: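 The tRNA-Arg(CCU) gene variants were made by chemical synthesis with a 3% per-site mutation rate at 69 sites and inserted at the native genomic locus of Saccharomyces cerevisiae. After pooling, the strains were competed in YPD at 37°C for 24 hours in six parallel replicates. Gene amplicons from the start population and each end population were read by 100-nucleotide paired-end sequencing, and Darwinian fitness relative to wild type was taken from genotype frequency changes. Genotypes needed ≥ 100 starting reads, and estimates < 0.5 were set to 0.5.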
row,Variant,yeast fitness
1,C22G C31G U54A C61G A69C,≤ 0.5
2,C22G C31G A36G,0.646
3,C22G C30A C61U,0.545
4,C22G C34G A43U C49A,≤ 0.5
5,C22A C60G,0.57
6,C22A C60U,0.682
7,C22G C27G C29G C49U,≤ 0.5
8,C22G C61A,0.623
9,C22G C61U,0.841
10,C22G A43C C55G,0.577
11,C22G C30U A37G A43U,0.549
12,C22A G25A,0.992
13,C22A C24A U26C C66U,≤ 0.5
14,C22A C49G G67A,≤ 0.5
15,C22G A36G C46U,0.709
16,C22G C27G C29G C34A G44C G56A A57G,0.529
17,C22A C29U C66U,≤ 0.5
18,A21U U32G A37G A45G C55A,≤ 0.5
19,A21U G25A C60U G68U,≤ 0.5
20,C22G A42C,0.635
21,C22G C30U A37G A43U G68U,≤ 0.5
22,C22A C29G C33U A70C,≤ 0.5
23,A21U G25C A37G A43G A65G,≤ 0.5
24,C22G C24G U54A A69U,≤ 0.5

row,Variant,yeast fitness
1,C22A G23C C49G,≤ 0.5
2,C22A C33A G39C,≤ 0.5
3,C22A C27G G41A,0.614
4,C22A G63A,0.983
5,C22A G50C A70G,≤ 0.5
6,C22G C46U C66G,≤ 0.5
7,C22A A42U G44A C62U,≤ 0.5
8,A21U C46U C49U U54A,≤ 0.5
9,A21U C33G A57C,≤ 0.5
10,C22A C30U C31G,0.551
11,A21U G23C,0.579
12,C22G C27G C30A U32G C55G,≤ 0.5
13,C22G C34G A70C,0.608
14,C22A C24U,0.74
15,A21U U26A C27G C30G A36U G38C C46U C49G A65U,≤ 0.5
16,C22A A57G C60A,≤ 0.5
17,A21U C60U G67U,≤ 0.5
18,C22G A36C U54C C55U C60A C62G A69U,≤ 0.5
19,C22A G48A C49U G50A G51C U64A A70C,0.563
20,C22A A36G A42G,≤ 0.5
21,C22G A42U G63C,≤ 0.5
22,A21U C33G A70U,≤ 0.5
23,C22A A57G,0.916
24,C22G A69G,0.952

row,Variant,yeast fitness
1,C22A C46G G52A,≤ 0.5
2,C22A U59C,0.814
3,C22G A57U,0.619
4,A21U G25A,0.757
5,C22G C24U A37C,≤ 0.5
6,A21U G41C A43C C49A C62U,≤ 0.5
7,C22G C24G U47C,0.642
8,C22G C29G C46U,0.568
9,A21U G63A,0.856
10,A21U U32A A70G,≤ 0.5
11,A21U G23C A36U,≤ 0.5
12,C22G A45C A57U C62A,0.716
13,C22G C27U A43G,0.623
14,C22A G23C A42G,≤ 0.5
15,C22G C29U C31A A65G,≤ 0.5
16,C22A G23A A37G U54G,≤ 0.5
17,C22G C27G C31G G48A C61G A69U,≤ 0.5
18,C22G C24U G50C,≤ 0.5
19,C22A G25A G44A,0.65
20,C22G C49G U64G A65G A70U,≤ 0.5
21,A21U C55G C60A C61G C66G,≤ 0.5
22,C22A C30G C34G,≤ 0.5
23,C22A C62A,0.785
24,C22G A36G A37G C60G A69G,≤ 0.5

row,Variant,yeast fitness
1,C22A C24U G44C G48A,≤ 0.5
2,C22G C30G U47C A70U,≤ 0.5
3,C22A U53G G56C G67C,≤ 0.5
4,C22A A45C C66A,≤ 0.5
5,C22A A45C C66G,0.691
6,C22G A42C A70U,0.671
7,C22A C31U A43U,0.623
8,C22A U28C A42G U47A,0.64
9,C22G C55A C60A,≤ 0.5
10,C22G C62U G68C,≤ 0.5
11,C22G A45U A65C,0.534
12,C22A A69C A70G,0.638
13,C22G A70G,0.86
14,C22A A69U A70C,0.685
15,C22A C24G A36G G39C C55U,≤ 0.5
16,C22A G58A,0.866
17,C22G A37U A43U A65C,≤ 0.5
18,C22G C61A A69U,0.573
19,C22A C66G,0.714
20,C22G C46G,0.974
21,C22G C46A,1.03
22,C22A A43C G56A,0.853
23,C22A A36G G41A,0.548
24,A21U U54G,≤ 0.5

row,Variant,yeast fitness
1,C22G C31A A36G C49G G63C A69U,0.543
2,C22G C24U G44C,0.59
3,C22G C24U G44A,0.555
4,C22G A65C,0.863
5,C22A G48A G51A,0.582
6,A21U U28C C29G C49G A70U,≤ 0.5
7,A21U U28A A40U A45U,0.878
8,C22A U47A C66A,≤ 0.5
9,C22A C27A G52C G63A,≤ 0.5
10,C22A G23C A36C C60G A65C,≤ 0.5
11,A21U G25A G51A C60A,≤ 0.5
12,C22A U28G C31G A42U C61U,≤ 0.5
13,C22G C34G C61G,≤ 0.5
14,C22G C24G C29U C33U A37C G52A,0.625
15,A21U U26A A37C C62G,≤ 0.5
16,C22G C27U U59A,0.571
17,C22A C27G A36G,≤ 0.5
18,C22G A57G C61A,≤ 0.5
19,C22A C27G A43U C60A,0.557
20,C22G C29G C46U C66U,≤ 0.5
21,C22G C30G C55A U64C,0.581
22,C22G C27A A43C,0.587
23,A21U G25A G56U,≤ 0.5
24,C22G C34G U35A A36U C55U,≤ 0.5

row,Variant,yeast fitness
1,A21U U26C C60U,≤ 0.5
2,C22G C31G A57C A69C,≤ 0.5
3,C22G C46A C62U,1.04
4,C22G C27U A70U,0.678
5,C22G C24U C29U A42U,≤ 0.5
6,C22G A45G U53A C66G,0.565
7,C22A U28G G67U,≤ 0.5
8,C22G C46A C49U G68A,≤ 0.5
9,C22G C34G C61G A69G,≤ 0.5
10,C22G C60G C66A,≤ 0.5
11,C22A C29U C60A C66U,≤ 0.5
12,C22G C27U C66U,0.701
13,C22G A43U G52A U54C G56U U64C,≤ 0.5
14,A21U U35C G44A G48C C55G A69U,≤ 0.5
15,C22A A43U C60A A65G,0.683
16,A21U U64C,0.775
17,C22A C31G,0.749
18,C22A C31U,1.07
19,A21U U28G C55A G58A,≤ 0.5
20,A21U G52A G58A,≤ 0.5
21,C22G C27G C31G G56A C61G A69U,≤ 0.5
22,C22G C31A A43G A57C A65U,≤ 0.5
23,C22G C29G C33U A42G G50A C66U,≤ 0.5
24,C22A C24G A36G G39C C55U C66U,0.513

row,Variant,yeast fitness
1,C22G C60G C62U,≤ 0.5
2,C22G C30G U47C U54C,≤ 0.5
3,A21U G67C A69U,≤ 0.5
4,A21U U53A C66U,≤ 0.5
5,C22A C49A C61U,≤ 0.5
6,A21U U59A,0.587
7,C22A A37U G44A A70G,≤ 0.5
8,C22G C34A U53C,0.543
9,A21U U53C A57C,0.619
10,C22G C27G C31G A69U,0.554
11,C22A A45U G63A,0.558
12,C22G C33U A40U U59A,0.514
13,A21U G38C G44C C62A,≤ 0.5
14,A21U G23C C49U,≤ 0.5
15,C22G C33A A36C A43G C55G,0.595
16,C22A C24A U26C C60G C61U,≤ 0.5
17,C22A C31G A37G G38C A43G G58C,0.532
18,A21U C49U U54A U64C,≤ 0.5
19,C22G C27G C29G C34A A36G A43U A65U,≤ 0.5
20,C22A C30U A42C A57U G67A A70U,≤ 0.5
21,C22G C33U,0.713
22,C22G C27U C33A A36C A43G C55G,≤ 0.5
23,C22G C29G C33U,≤ 0.5

# From the RNAGym collection of RNA variant scans (doi:10.1126/science.aae0568)
